# Measurements taken from ChEMBL document CHEMBL5532752, “Integrating a quinone substructure into histone deacetylase inhibitors to cope with Alzheimer's disease and cancer” (RSC Med Chem, 2024).
# Active and inactive are the calls of the source. The calls are words filed in the database; no cut-off is given here.
# Tested on: SH-SY5Y
# Test: Neuroprotective activity against H2O2-induced cytotoxicity in human SH-SY5Y cells assessed as increase in cell viability at 1 to 50 uM pretreated for 24 hrs followed by incubation for 1 hr with H2O2 and incubated in drug-free medium for 22 hrs by MUH reagent based spectrophotometric analysis
# Type: functional
# Conditions: dose 1-50 µM, time 25.0 hrs
# Method in brief: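 SH-SY5Y pretreated 24 h with 1, 10 or 50 μM compound, exposed 1 h to H2O2, then 22 h recovery in drug-free complete medium. H2O2 level printed as 300 μM in methods but 600 μM in figure legend. Viability by MUH fluorescence (ex 330/em 450 nm) vs untreated cells; one-way ANOVA, Tukey.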
smiles,measurement,value
CC1=C(NCCCCNC(=O)CS)C(=O)c2ccccc2C1=O,Activity,inactive
